Activity calls are given as the source filed them. The calls are words filed in the database; no cut-off is given here.
Experiments:
U2OS [1] = assay: Cytotoxicity against human U2OS cells at 20 ug/mL after 48 hrs by alamar blue assay; assay type: functional, cell-based
HT-1080 [2] = assay: Cytotoxicity against human HT1080 cells at 20 ug/mL after 48 hrs by alamar blue assay; assay type: functional, cell-based
Procedure, shortened: (§1)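 Each cell line exposed for 48 h to a 2-fold, 12-point dilution series beginning at 20 µg/mL. Viability by Alamar blue; LC50 derived from the curves.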

BJeLR = assay: Cytotoxicity against human BJeLR cells expressing RAS G12V mutant at 20 ug/mL after 48 hrs by alamar blue assay; assay type: functional, cell-based
HT1299 = assay: Cytotoxicity against human HT1299 cells at 20 ug/mL after 48 hrs by alamar blue assay; assay type: functional, cell-based; procedure, shortened: as §1
[3] = system: E3 ubiquitin-protein ligase Mdm2 (Homo sapiens), Q00987 [C464A]; assay: Inhibition of Mdm2 C464A mutant at 20 ug/mL after 2 hrs by cell-based luciferase assay
[4] = target: E3 ubiquitin-protein ligase Mdm2 (Homo sapiens) (UniProt Q00987); assay: Inhibition of wild type Mdm2 at 20 ug/mL after 2 hrs by cell-based luciferase assay
RKO [5] = assay: Cytotoxicity against human RKO cells at 20 ug/mL after 48 hrs by alamar blue assay; assay type: functional, cell-based; procedure, shortened: as §1
MCF7 = assay: Cytotoxicity against human MCF7 cells at 20 ug/mL after 48 hrs by alamar blue assay; assay type: functional, cell-based; procedure, shortened: as §1
BJeH = assay: Cytotoxicity against human BJeH cells expressing wild type RAS at 20 ug/mL after 48 hrs by alamar blue assay; assay type: functional, cell-based
[6] = Cytotoxicity against human BJeLR cells expressing RAS G12V mutant after 48 hrs by alamar blue assay; assay type: functional, cell-based; conditions: read-out: LC50 (the source's name)
[7] = Cytotoxicity against human BJeH cells expressing wild type RAS after 48 hrs by alamar blue assay; assay type: functional, cell-based; conditions: read-out: LC50 (the source's name)
U2OS [8] = assay: Cytotoxicity against human U2OS cells after 48 hrs by alamar blue assay; assay type: functional; conditions: read-out: LC50 (the source's name)
[9] = Cytotoxicity against human HT1299 cells after 48 hrs by alamar blue assay; assay type: functional; conditions: HT1299, 48 h, read-out: LC50 (the source's name)
HT-1080 [10] = assay: Cytotoxicity against human HT1080 cells after 48 hrs by alamar blue assay; assay type: functional; conditions: HT-1080, 48 h, read-out: LC50 (the source's name)
RKO [11] = assay: Cytotoxicity against human RKO cells after 48 hrs by alamar blue assay; assay type: functional; conditions: read-out: LC50 (the source's name)

Sequence of E3 ubiquitin-protein ligase Mdm2 (Homo sapiens) (Q00987 whole entry, looked up): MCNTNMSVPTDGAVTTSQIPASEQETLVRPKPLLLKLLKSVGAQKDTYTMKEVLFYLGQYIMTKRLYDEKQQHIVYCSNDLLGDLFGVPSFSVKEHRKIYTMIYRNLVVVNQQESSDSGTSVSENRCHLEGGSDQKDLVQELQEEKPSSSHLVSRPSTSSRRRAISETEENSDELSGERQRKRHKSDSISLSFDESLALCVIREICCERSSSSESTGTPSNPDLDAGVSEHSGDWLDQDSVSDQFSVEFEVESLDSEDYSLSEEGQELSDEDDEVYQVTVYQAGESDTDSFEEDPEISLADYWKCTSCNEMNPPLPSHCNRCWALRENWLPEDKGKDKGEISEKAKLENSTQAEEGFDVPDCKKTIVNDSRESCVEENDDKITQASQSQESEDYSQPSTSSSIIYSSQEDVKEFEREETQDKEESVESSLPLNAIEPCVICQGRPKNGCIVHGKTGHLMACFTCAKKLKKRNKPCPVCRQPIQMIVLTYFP
Sequence of E3 ubiquitin-protein ligase Mdm2 (Homo sapiens), Q00987 [C464A] (Q00987 whole entry C464A): as the sequence (Q00987 whole entry, looked up) above, with C464A counted along it

Row | SMILES | Activity (U2OS [1]) | Activity (HT-1080 [2]) | Activity (BJeLR) | Activity (HT1299) | inhibition [3] | inhibition [4] | Activity (RKO [5]) | Activity (MCF7) | Activity (BJeH) | CC50 [6] [µM] | CC50 [7] [µM] | CC50 (U2OS [8]) [µM] | CC50 [9] [µM] | CC50 (HT-1080 [10]) [µM] | CC50 (RKO [11]) [µM]
1 | CN1C(=O)C(Cc2nccc3c2[nH]c2ccccc23)C(=O)N(C)C1=O | inactive | inactive | inactive | inactive | inactive | inactive | inactive | inactive | inactive | – | – | – | – | – | –
2 | CN1C(=O)C(c2nccc3c2[nH]c2ccccc23)C(=O)N(C)C1=O | inactive | inactive | inactive | inactive | inactive | inactive | inactive | inactive | inactive | – | – | – | – | – | –
3 | CCOC(=O)C(C)C1NCCc2c1[nH]c1ccccc21 (stereo not given) | inactive | inactive | – | inactive | inactive | inactive | inactive | inactive | – | 31.6 | 73.5 | – | – | – | –
4 | CC(C)(C)OC(=O)N1CCc2c(n(C(=O)OC(C)(C)C)c3ccccc23)C1CC=O (stereo not given) | – | – | – | – | inactive | inactive | – | – | – | 23.4 | 48.3 | 10.3 | 11.8 | 15.2 | 7
5 | CCOC(=O)C1c2[nH]c3ccccc3c2CCN1C(=O)OC (stereo not given) | inactive | inactive | inactive | inactive | inactive | inactive | inactive | inactive | inactive | – | – | – | – | – | –
6 | CCOC(=O)C1c2c(c3ccccc3n2C(=O)OC(C)(C)C)CCN1C(=O)OC (stereo not given) | inactive | inactive | inactive | inactive | inactive | inactive | inactive | inactive | inactive | – | – | – | – | – | –
7 | CC(C)(C)OC(=O)N1CCc2c(n(C(=O)OC(C)(C)C)c3ccccc23)C1CCO (stereo not given) | – | inactive | inactive | inactive | inactive | inactive | – | inactive | inactive | – | – | 49.7 | – | – | 49.7
8 | CN1C(=O)C(Cc2nccc3c4ccccc4n(C(=O)OC(C)(C)C)c23)C(=O)N(C)C1=O | inactive | inactive | inactive | inactive | inactive | inactive | inactive | inactive | inactive | – | – | – | – | – | –
9 | CCOC(=O)C1c2c(c3ccccc3n2C)CCN1C(=O)OC(C)(C)C (stereo not given) | inactive | inactive | inactive | inactive | inactive | inactive | inactive | inactive | inactive | – | – | – | – | – | –
10 | CCCN1C(=O)C(CC(C)C2NCCc3c2[nH]c2ccccc32)C(=O)N(CCC)C1=O (stereo not given) | inactive | inactive | inactive | inactive | inactive | inactive | inactive | inactive | inactive | – | – | – | – | – | –
11 | CC(CC1C(=O)N(C)C(=O)N(C)C1=O)C1NCCc2c1[nH]c1ccccc21 (stereo not given) | – | inactive | – | inactive | inactive | inactive | – | inactive | – | 54.3 | 54.3 | – | – | – | 54.3
12 | COC(=O)CC1c2[nH]c3ccccc3c2CCN1Cc1ccccc1 (stereo not given) | inactive | inactive | – | inactive | inactive | inactive | inactive | inactive | inactive | 59.8 | – | – | – | – | –
13 | O=Cc1nccc2c1[nH]c1ccccc12 | inactive | – | – | – | inactive | inactive | – | inactive | inactive | 32.4 | – | – | 67.5 | 67.5 | 11.1
